ChEMBL document CHEMBL2086328, “¹⁸F-labeled 2-phenylquinoxaline derivatives as potential positron emission tomography probes for in vivo imaging of β-amyloid plaques” (Eur J Med Chem, 2012)
Activity calls are given as the source filed them. The calls are words filed in the database; no cut-off is given here.

Experiments:
[1] = Binding affinity to beta-amyloid
Intestine [2] = assay: Biodistribution in ICR mouse intestine at 370 kBq, iv after 10 mins by gamma counting; assay type: ADME, organism-based; conditions: in vivo
How it was run: (§1)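 Male ICR mice (five weeks, 20–22 g), tail-vein injection of 18F tracer in 0.1 mL saline with 10% EtOH. Killed by decapitation at set times, n = 5 per time point. Organs removed, weighed and gamma-counted; %ID/g wet tissue from comparison with diluted aliquots of injected dose; mean ± SD.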

Bone [3] = assay: Biodistribution in ICR mouse bone at 370 kBq, iv after 2 mins by gamma counting; assay type: ADME, organism-based, Bone element; conditions: in vivo; how it was run: as §1
Blood [4] = assay: Biodistribution in ICR mouse blood at 370 kBq, iv after 30 mins by gamma counting; assay type: ADME, organism-based; conditions: in vivo, 0.5 h; how it was run: as §1
Lung [5] = assay: Biodistribution in ICR mouse lung at 370 kBq, iv after 2 mins by gamma counting; assay type: ADME, organism-based; conditions: in vivo; how it was run: as §1
Heart [6] = assay: Biodistribution in ICR mouse heart at 370 kBq, iv after 2 mins by gamma counting; assay type: ADME, organism-based; conditions: in vivo; how it was run: as §1
Spleen [7] = assay: Biodistribution in ICR mouse spleen at 370 kBq, iv after 30 mins by gamma counting; assay type: ADME, organism-based; conditions: in vivo, 0.5 h; how it was run: as §1
Brain [8] = assay: Biodistribution in ICR mouse brain at 370 kBq, iv after 10 mins by gamma counting; assay type: ADME, organism-based; conditions: in vivo; how it was run: as §1
Kidney [9] = assay: Biodistribution in ICR mouse kidney at 370 kBq, iv after 30 mins by gamma counting; assay type: ADME, organism-based; conditions: in vivo, 0.5 h; how it was run: as §1
Blood [10] = assay: Biodistribution in ICR mouse blood at 370 kBq, iv after 2 mins by gamma counting; assay type: ADME, organism-based; conditions: in vivo; how it was run: as §1
Lung [11] = assay: Biodistribution in ICR mouse lung at 370 kBq, iv after 10 mins by gamma counting; assay type: ADME, organism-based; conditions: in vivo; how it was run: as §1
Intestine [12] = assay: Biodistribution in ICR mouse intestine at 370 kBq, iv after 60 mins by gamma counting; assay type: ADME, organism-based; conditions: in vivo, 1 h; how it was run: as §1
Liver [13] = assay: Biodistribution in ICR mouse liver at 370 kBq, iv after 30 mins by gamma counting; assay type: ADME, organism-based; conditions: in vivo, 0.5 h; how it was run: as §1
Brain [14] = assay: Biodistribution in ICR mouse brain at 370 kBq, iv after 2 mins by gamma counting; assay type: ADME, organism-based; conditions: in vivo; how it was run: as §1
Kidney [15] = assay: Biodistribution in ICR mouse kidney at 370 kBq, iv after 60 mins by gamma counting; assay type: ADME, organism-based; conditions: in vivo, 1 h; how it was run: as §1
Stomach [16] = assay: Biodistribution in ICR mouse stomach at 370 kBq, iv after 60 mins by gamma counting; assay type: ADME, organism-based; conditions: in vivo, 1 h; how it was run: as §1
Stomach [17] = assay: Biodistribution in ICR mouse stomach at 370 kBq, iv after 2 mins by gamma counting; assay type: ADME, organism-based; conditions: in vivo; how it was run: as §1
Liver [18] = assay: Biodistribution in ICR mouse liver at 370 kBq, iv after 60 mins by gamma counting; assay type: ADME, organism-based; conditions: in vivo, 1 h; how it was run: as §1
Brain [19] = assay: Biodistribution in ICR mouse brain at 370 kBq, iv after 60 mins by gamma counting; assay type: ADME, organism-based; conditions: in vivo, 1 h; how it was run: as §1
Brain [20] = assay: Ratio of drug level in ICR mouse brain after 2 mins to ICR mouse brain after 60 mins at 370 kBq, iv; assay type: ADME, organism-based; conditions: in vivo
How it was run: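 Same intravenous study in ICR mice (370 kBq 18F tracer in saline/10% EtOH, n = 5 per time point). Ratio is brain %ID/g at 2 min divided by brain %ID/g at 60 min post-injection.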

Stomach [21] = assay: Biodistribution in ICR mouse stomach at 370 kBq, iv after 30 mins by gamma counting; assay type: ADME, organism-based; conditions: in vivo, 0.5 h; how it was run: as §1
Bone [22] = assay: Biodistribution in ICR mouse bone at 370 kBq, iv after 60 mins by gamma counting; assay type: ADME, organism-based, Bone element; conditions: in vivo, 1 h; how it was run: as §1
[23] = Lipophilicity, log D of the compound; assay type: physicochemical; conditions: octanol/water
How it was run: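 18F tracer (740 kBq) in 3 g n-octanol plus 3 g PBS (0.05 M, pH 7.4). Vortexed 3 min at room temperature, centrifuged 5 min at 3000 rpm; weighed samples from octanol and buffer layers counted.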

Heart [24] = assay: Biodistribution in ICR mouse heart at 370 kBq, iv after 10 mins by gamma counting; assay type: ADME, organism-based; conditions: in vivo; how it was run: as §1
Blood [25] = assay: Biodistribution in ICR mouse blood at 370 kBq, iv after 10 mins by gamma counting; assay type: ADME, organism-based; conditions: in vivo; how it was run: as §1
Spleen [26] = assay: Biodistribution in ICR mouse spleen at 370 kBq, iv after 2 mins by gamma counting; assay type: ADME, organism-based; conditions: in vivo; how it was run: as §1
Bone [27] = assay: Biodistribution in ICR mouse bone at 370 kBq, iv after 30 mins by gamma counting; assay type: ADME, organism-based, Bone element; conditions: in vivo, 0.5 h; how it was run: as §1
Blood [28] = assay: Biodistribution in ICR mouse blood at 370 kBq, iv after 60 mins by gamma counting; assay type: ADME, organism-based; conditions: in vivo, 1 h; how it was run: as §1
Brain [29] = assay: Biodistribution in ICR mouse brain at 370 kBq, iv after 30 mins by gamma counting; assay type: ADME, organism-based; conditions: in vivo, 0.5 h; how it was run: as §1
Lung [30] = assay: Biodistribution in ICR mouse lung at 370 kBq, iv after 60 mins by gamma counting; assay type: ADME, organism-based; conditions: in vivo, 1 h; how it was run: as §1
Heart [31] = assay: Biodistribution in ICR mouse heart at 370 kBq, iv after 60 mins by gamma counting; assay type: ADME, organism-based; conditions: in vivo, 1 h; how it was run: as §1
Intestine [32] = assay: Biodistribution in ICR mouse intestine at 370 kBq, iv after 30 mins by gamma counting; assay type: ADME, organism-based; conditions: in vivo, 0.5 h; how it was run: as §1
Bone [33] = assay: Biodistribution in ICR mouse bone at 370 kBq, iv after 10 mins by gamma counting; assay type: ADME, organism-based, Bone element; conditions: in vivo; how it was run: as §1
Intestine [34] = assay: Biodistribution in ICR mouse intestine at 370 kBq, iv after 2 mins by gamma counting; assay type: ADME, organism-based; conditions: in vivo; how it was run: as §1
Lung [35] = assay: Biodistribution in ICR mouse lung at 370 kBq, iv after 30 mins by gamma counting; assay type: ADME, organism-based; conditions: in vivo, 0.5 h; how it was run: as §1
Liver [36] = assay: Biodistribution in ICR mouse liver at 370 kBq, iv after 2 mins by gamma counting; assay type: ADME, organism-based; conditions: in vivo; how it was run: as §1
Kidney [37] = assay: Biodistribution in ICR mouse kidney at 370 kBq, iv after 10 mins by gamma counting; assay type: ADME, organism-based; conditions: in vivo; how it was run: as §1
Stomach [38] = assay: Biodistribution in ICR mouse stomach at 370 kBq, iv after 10 mins by gamma counting; assay type: ADME, organism-based; conditions: in vivo; how it was run: as §1
Spleen [39] = assay: Biodistribution in ICR mouse spleen at 370 kBq, iv after 10 mins by gamma counting; assay type: ADME, organism-based; conditions: in vivo; how it was run: as §1
Liver [40] = assay: Biodistribution in ICR mouse liver at 370 kBq, iv after 10 mins by gamma counting; assay type: ADME, organism-based; conditions: in vivo; how it was run: as §1
Spleen [41] = assay: Biodistribution in ICR mouse spleen at 370 kBq, iv after 60 mins by gamma counting; assay type: ADME, organism-based; conditions: in vivo, 1 h; how it was run: as §1
Heart [42] = assay: Biodistribution in ICR mouse heart at 370 kBq, iv after 30 mins by gamma counting; assay type: ADME, organism-based; conditions: in vivo, 0.5 h; how it was run: as §1
Kidney [43] = assay: Biodistribution in ICR mouse kidney at 370 kBq, iv after 2 mins by gamma counting; assay type: ADME, organism-based; conditions: in vivo; how it was run: as §1
[44] = Displacement of [125I]IMPY from amyloid beta (1 to 42) after 2 hrs by gamma counting
How it was run: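 Competition binding against [125I]IMPY (radiochemical purity >95%) on Aβ1-42 aggregates with 1% BSA solution; inhibitor 10^-4–10^-9.5 M; 37 °C, 2 h. Free and bound separated by vacuum filtration on GF/B filters, three PBS washes (0.02 M, pH 7.4, room temperature); filters gamma-counted. Three repeats; IC50 fitted, Ki from Cheng–Prusoff.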

[45] = target: Amyloid-beta precursor protein (Homo sapiens) (UniProt P05067); assay: Binding affinity to beta-amyloid in normal human brain at 1.85 MBq/[…] after 1 hr by thioflavin-S based autoradiography; conditions: 1.85 M, tested as the 18F-labelled form
How it was run: (§2)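 Paraffin human temporal-lobe sections (5 µm; AD case or control) deparaffinized through xylene and graded ethanol, then PBS (0.2 M, pH 7.4) for 30 min. Incubated with 18F tracer (1.85 MBq/200 µL), 1 h, room temperature; washed in 40% EtOH, rinsed in water; phosphor plate exposure 2 h.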

[46] = target: Amyloid-beta precursor protein (Homo sapiens) (UniProt P05067); assay: Binding affinity to beta-amyloid in Alzheimer's disease patient brain at 1.85 MBq/[…] after 1 hr by thioflavin-S based autoradiography; conditions: 1.85 M, tested as the 18F-labelled form; how it was run: as §2
Mus musculus = species on record: Mus musculus; assay: Binding affinity to beta-amyloid in APPswe/PSEN1 transgenic C57BL6 mouse model brain at 1.85 MBq/[…] after 1 hr by thioflavin-S based autoradiography; conditions: 1.85 M, tested as the 18F-labelled form
How it was run: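 Transgenic mouse brain sections deparaffinized, then incubated with 18F tracer (1.85 MBq/200 µL) for 1 h at room temperature. Washed in 40% EtOH, phosphor-imaged after 2 h exposure. Same sections then stained with 0.125% thioflavin-S in 10% EtOH for 3 min and imaged by fluorescence (excitation 405 nm, long-pass 505 nm).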

Sequence of Amyloid-beta precursor protein (Homo sapiens) (P05067 whole entry): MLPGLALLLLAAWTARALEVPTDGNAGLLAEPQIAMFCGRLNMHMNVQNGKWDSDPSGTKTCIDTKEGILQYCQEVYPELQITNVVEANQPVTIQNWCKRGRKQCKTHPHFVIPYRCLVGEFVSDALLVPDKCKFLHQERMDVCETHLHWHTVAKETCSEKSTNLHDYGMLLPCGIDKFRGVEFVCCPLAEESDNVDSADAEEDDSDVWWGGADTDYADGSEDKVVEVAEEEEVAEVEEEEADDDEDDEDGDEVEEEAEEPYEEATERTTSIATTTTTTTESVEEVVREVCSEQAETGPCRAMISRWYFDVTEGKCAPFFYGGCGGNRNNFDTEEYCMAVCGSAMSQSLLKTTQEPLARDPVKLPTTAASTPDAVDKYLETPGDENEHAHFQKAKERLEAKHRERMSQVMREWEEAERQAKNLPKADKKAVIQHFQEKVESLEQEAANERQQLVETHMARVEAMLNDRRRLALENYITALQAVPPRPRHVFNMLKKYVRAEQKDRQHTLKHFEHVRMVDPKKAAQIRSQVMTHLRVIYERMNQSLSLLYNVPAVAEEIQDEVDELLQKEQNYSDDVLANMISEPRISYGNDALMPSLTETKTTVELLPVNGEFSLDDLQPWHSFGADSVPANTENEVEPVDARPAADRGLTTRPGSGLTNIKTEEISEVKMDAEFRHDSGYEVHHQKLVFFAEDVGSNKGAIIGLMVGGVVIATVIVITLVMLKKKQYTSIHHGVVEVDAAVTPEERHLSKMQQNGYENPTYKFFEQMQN

A Ki [1] of 0.74 nM was found for `CNc1ccc(-c2nc3ccc(O)cc3s2)cc1[18F]` [FLUTEMETAMOL F 18] in this work.

A Drug uptake (Intestine [2]) of 12.87 %ID, a Drug uptake (Bone [3]) of 2.46 % ID/g and a Drug uptake (Blood [4]) of 5.09 % ID/g were found for `CNc1ccc2nc(-c3ccc(OCC[18F])cc3)cnc2c1` in this work. For the same compound, the Drug uptake (Lung [5]) was 6.38 % ID/g, the Drug uptake (Heart [6]) was 6.08 % ID/g and the Drug uptake (Spleen [7]) was 3.35 % ID/g. For the same compound, the Drug uptake (Brain [8]) was 5.07 % ID/g, the Drug uptake (Kidney [9]) was 4.25 % ID/g and the Drug uptake (Blood [10]) was 4.93 % ID/g. For the same compound, the Drug uptake (Lung [11]) was 4.36 % ID/g, the Drug uptake (Intestine [12]) was 18.75 %ID and the Drug uptake (Liver [13]) was 5.37 % ID/g. It also gave a Drug uptake (Brain [14]) of 8.17 % ID/g, a Drug uptake (Kidney [15]) of 3.79 % ID/g and a Drug uptake (Stomach [16]) of 2.5 %ID. For the same compound, the Drug uptake (Stomach [17]) was 1.81 %ID, the Drug uptake (Liver [18]) was 5 % ID/g and the Drug uptake (Brain [19]) was 3.17 % ID/g. The Ratio (Brain [20]) was 2.58, the Drug uptake (Stomach [21]) was 1.84 %ID and the Drug uptake (Bone [22]) was 6.2 % ID/g. It also gave a logD [23] of 3.14, a Drug uptake (Heart [24]) of 4.27 % ID/g and a Drug uptake (Blood [25]) of 4.68 % ID/g. For the same compound, the Drug uptake (Spleen [26]) was 4.71 % ID/g, the Drug uptake (Bone [27]) was 5.73 % ID/g and the Drug uptake (Blood [28]) was 5.24 % ID/g. The Drug uptake (Brain [29]) was 3.45 % ID/g, the Drug uptake (Lung [30]) was 3.77 % ID/g and the Drug uptake (Heart [31]) was 4.24 % ID/g. The Drug uptake (Intestine [32]) was 17.15 %ID, the Drug uptake (Bone [33]) was 2.84 % ID/g and the Drug uptake (Intestine [34]) was 9.63 %ID. The Drug uptake (Lung [35]) was 3.78 % ID/g, the Drug uptake (Liver [36]) was 9.5 % ID/g and the Drug uptake (Kidney [37]) was 5.96 % ID/g. It also gave a Drug uptake (Stomach [38]) of 2.55 %ID, a Drug uptake (Spleen [39]) of 3.87 % ID/g and a Drug uptake (Liver [40]) of 7.8 % ID/g. It also gave a Drug uptake (Spleen [41]) of 3.04 % ID/g, a Drug uptake (Heart [42]) of 4.28 % ID/g and a Drug uptake (Kidney [43]) of 9.37 % ID/g.

With `CNc1ccc2nc(-c3ccc(OCCF)cc3)cnc2c1` the Ki [44] was 10 nM, the Activity [45] was “inactive” and the Activity [46] was “Active”. For the same compound, the Activity (Mus musculus) was “Active”.

For `CNc1ccc2nc(-c3ccc(OCCOCCOCCF)cc3)cnc2c1`, the Ki [44] was 5.3 nM, the Activity [45] was “inactive” and the Activity [46] was “Active”. The Activity (Mus musculus) was “Active”.
